Reference: PMC7707623 (Journal of Medicinal Chemistry, 2020)

Assays:
[1] = system: murine SCLC cell line 319N1; assay: Cytotoxicity assay; type: cell-based, mouse
In short: (§1)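 Murine SCLC cells were allowed to attach overnight, then given test compound as a 10-point log-dilution series. Viability was read by CellTiter-Glo luminescence at 72 h, with the reagent diluted 1:1 in PBS/1% Triton-X. Signals were normalized to DMSO-treated cells and IC50 values came from curve fitting (n = 2 technical replicates). Fold values are ratios of these IC50s.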

[2] = biological target: T1, p50 (β-tubulin) in 518T2 murine SCLC cells (Mus musculus, UniProt P99024); type: binding; conditions: 50 nM to 50 μM, 1.5 h, Alexa Fluor 532 azide
In short: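 518T2 cells were plated at 1 million per well in DMEM with 5% FBS. Next day the alkyne probe in DMSO was added at 50 nM to 50 μM for 1.5 h at 37 °C, 5% CO2. Cells were PBS-washed and lysed in 1% SDS buffer (50 mM HEPES pH 7.4, 10 mM KCl, 2 mM MgCl2, benzonase). Lysates were copper-clicked to 25 μM Alexa Fluor 532 azide, run on SDS-PAGE and imaged by in-gel fluorescence.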

yeast cells (Sec14) = conditions: through inhibition of Sec14; cited from earlier work
[3] = system: three independent murine SCLC (mSCLC) cell lines; assay: Cytotoxicity against three murine SCLC cell lines; type: cell-based; conditions: Mus musculus, read-out: average EC50
In short: as §1

[4] = system: human SCLC cell lines, H889, H2107, and H128; assay: Dose response against human SCLC cell lines; type: cell-based
[5] = system: 319N1-M2KO resistant clones A–E; assay: Cytotoxicity against sulfonamide 27-resistant clones; type: cell-based, mouse; conditions: for IC50 fold change, resistant clones versus parental: all five clones A–E
518T2-Tubb5^T238A cells = assay: Dose response in Tubb5 T238A edited cells; type: cell-based, mouse; conditions: 518T2-Tubb5^T238A versus 518T2
518T2 cells = assay: Cell cycle analysis by flow cytometry; type: cell-based, mouse; conditions: 300 nM, 24 h
bovine brain tubulin = assay: Microtubule dynamics assay, brain tubulin; type: biochemical
[6] = biological target: human recombinant β3 tubulin (Homo sapiens, UniProt Q13509); assay: Microtubule dynamics assay, recombinant β3 tubulin; type: biochemical
In short: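 Human αβ-tubulin (TUBA1B with TUBB3, C-terminal His-tag removed by TEV) was expressed in Tni insect cells and purified by Ni-affinity and anion exchange. Compound was added at 1, 5 or 10 μM versus DMSO; kymograph growth rates were taken from 71–119 microtubules over two trials.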

[7] = biological target: T1, p50 (β-tubulin) in 518T2 murine SCLC cells; assay: Cell-based competition with alkyne probe 24; type: binding; conditions: probe 24 at 5 μM, pre-treatment with increasing concentrations

Cc1ccc(Cl)cc1N1CCN(C(=O)c2ccc(I)c([N+](=O)[O-])c2)CC1 [Compound 22, (4-(5-Chloro-2-methylphenyl)piperazin-1-yl)(4-iodo-3-nitrophenyl)methanone]
EC50 ([1]; Mus musculus, 319N1): 0.051 µM

C#CCOc1cccc(N2CCN(C(=O)c3ccc(C)c([N+](=O)[O-])c3)CC2)c1 [Compound 25, (4-Methyl-3-nitrophenyl)(4-(3-(prop-2-yn-1-yloxy)phenyl)piperazin-1-yl)methanone]
covalent modification of 50 kDa protein (p50), in-gel fluorescence [2]: not observed
fold less active compared to 24 ([1]; 319N1): 10 fold

O=C(c1ccc(Cl)c([N+](=O)[O-])c1)N1CCN(c2ccccc2)CC1 [Compound 1]
toxicity to yeast cells (yeast cells (Sec14)): toxic to yeast cells
EC50 [3]: 3.21 ± 0.6 µM
sensitivity of human SCLC cell lines [4]: exhibited sensitivity

COc1cccc(N2CCN(C(=O)c3ccc(Cl)c([N+](=O)[O-])c3)CC2)c1 [Compound 3, (4-Chloro-3-nitrophenyl)(4-(3-methoxyphenyl)piperazin-1-yl)methanone]
fold more potent than benzamide 1 ([1]; 319N1): ~3 fold

Cc1cccc(N2CCN(C(=O)c3ccc(Cl)c([N+](=O)[O-])c3)CC2)c1 [Compound 4, (4-Chloro-3-nitrophenyl)(4-(m-tolyl)piperazin-1-yl)methanone]
fold more potent than benzamide 1 ([1]; 319N1): ~3 fold

COc1cc([C@@H]2c3cc4c(cc3[C@@H](O[C@@H]3O[C@@H]5CO[C@@H](C)O[C@H]5[C@H](O)[C@H]3O)[C@H]3COC(=O)[C@H]23)OCO4)cc(OC)c1O [etoposide, reference compound]
cross-resistance of 27-resistant clones, in words ([5]; clones A–E): not cross-resistant

(4-Bromo-3-nitrophenyl)(4-(5-chloro-2-methylphenyl)piperazin-1-yl)methanone [Compound 21]
EC50 ([1]; 319N1 mSCLC cells, quoted in running text): 0.055 µM
compound resistance compared to parental 518T2 cells (518T2-Tubb5^T238A cells): Compound resistance to analog 21 was confirmed
cell cycle effect (518T2 cells): induced G2/M cell cycle arrest
effect on growth of brain tubulin, in words (bovine brain tubulin; 1 μM): dramatically affected the growth
reduction of growth of bovine brain microtubules (bovine brain tubulin; 10:1 (tubulin/compound) ratio, compared to control): approximately 80%
effect on in vitro microtubule growth rate of β3 tubulin, in words ([6]; up to 10 μM): failed to impair

COC(=O)c1c(C)oc2ccc(NS(=O)(=O)c3ccc(Cl)c([N+](=O)[O-])c3)cc12 [Compound 27]
IC50 fold change, resistant clones versus parental [5]: > 2 fold
competition with probe 24 for p50, in words [7]: displaced probe 24 from p50 in a dose-responsive manner

Cc1ccc(Cl)cc1N1CCN(C(=O)c2ccc(Cl)c([N+](=O)[O-])c2)CC1 [Compound 10, (4-(5-Chloro-2-methylphenyl)piperazin-1-yl)(4-chloro-3-nitrophenyl)methanone]
IC50 fold change, resistant clones versus parental [5]: > 2.5 fold
EC50 ([1]; Mus musculus, 319N1): 0.182 µM

COc1cc(OC)cc(N2CCN(C(=O)c3ccc(C=O)c([N+](=O)[O-])c3)CC2)c1 [Compound 26, 4-(4-(3,5-Dimethoxyphenyl)piperazine-1-carbonyl)-2-nitrobenzaldehyde]
EC50 ([1]; Mus musculus, 319N1): 0.127 µM
effect on growth of microtubules of bovine brain tubulin, in words (bovine brain tubulin; 0.5 μM (SI Figure 5C)): potently reduced the growth
effect on dynamics of β3 tubulin microtubules, in words ([6]; 1, 5 and 10 μM): dose-dependently altered the dynamics

CC[C@]1(O)C[C@H]2CN(CCc3c([nH]c4ccccc34)[C@@](C(=O)OC)(c3cc4c(cc3OC)N(C=O)[C@H]3[C@@](O)(C(=O)OC)[C@H](OC(C)=O)[C@]5(CC)C=CCN6CC[C@]43[C@@H]65)C2)C1 [vincristine, reference compound]
competition with probe 24 for p50, in words [7]: no such probe competition was observed

COc1cc2c(c(OC)c1OC)-c1ccc(OC)c(=O)cc1[C@@H](NC(C)=O)CC2 [colchicine, reference compound]
cell cycle effect (518T2 cells): induced G2/M cell cycle arrest

O=C(c1ccc(Cl)cc1)N1CCN(c2ccccc2)CC1 [Compound 28]
antiproliferative activity in words ([1]; 319N1): complete eradication of antiproliferative activity

C#CCOc1cccc(N2CCN(C(=O)c3ccc(Cl)c([N+](=O)[O-])c3)CC2)c1 [Compound 24, (4-Chloro-3-nitrophenyl)(4-(3-(prop-2-yn-1-yloxy)phenyl)piperazin-1-yl)methanone]
covalent modification of 50 kDa protein (p50), in-gel fluorescence [2]: covalently modified

Cc1ccc(Cl)cc1N1CCN(C(=O)c2ccc(OC(F)(F)F)c([N+](=O)[O-])c2)CC1 [Compound 23, (4-(5-Chloro-2-methylphenyl)piperazin-1-yl)(3-nitro-4-(trifluoromethoxy)phenyl)methan-one]
EC50 ([1]; Mus musculus, 319N1): 0.02 µM

O=C(c1ccc(Cl)c([N+](=O)[O-])c1)N1CCN(c2ccccc2F)CC1 [Compound 12]
fold less active than parent benzamide 1 ([1]; 319N1): 2 fold

O=C(c1cccc([N+](=O)[O-])c1)N1CCN(c2ccccc2)CC1 [Compound 29]
antiproliferative activity in words ([1]; 319N1): complete eradication of antiproliferative activity

O=C(c1ccc(Cl)c([N+](=O)[O-])c1)N1CCN(c2ccccc2Cl)CC1 [Compound 2, (4-Chloro-3-nitrophenyl)(4-(2-chlorophenyl)piperazin-1-yl)methanone]
antiproliferative activity in words ([1]; 319N1): slightly improved potency

Cc1ccc(Cl)cc1N1CCN(C(=O)c2ccc(F)c([N+](=O)[O-])c2)CC1 [Compound 20, (4-(5-Chloro-2-methylphenyl)piperazin-1-yl)(4-fluoro-3-nitrophenyl)methanone]
EC50 ([1]; Mus musculus, 319N1): 0.818 µM
